Calls of active or inactive are those of the source. The calls are words filed in the database; no cut-off is given here.
Legend:
Bacillus cereus [1] = assay: Bactericidal activity against Bacillus cereus CECT 148 at 0.2 mg/disk after 24 hrs by agar diffusion assay; type: functional
Procedure, shortened: (§1)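 Each bacterium, kept as 24-h cultures on solid-medium slants, was reactivated in Nutrient Broth for 24 h at 28 or 37 °C depending on species. 1 mL of this suspension was plated and overlaid with 15 mL Plate Count Agar. Once the agar solidified, five paper disks loaded with test product were applied. Plates were incubated 24 h in the dark at 28 or 37 °C by species.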

Staphylococcus aureus [2] = assay: Bactericidal activity against Staphylococcus aureus CECT 86 at 0.2 mg/disk after 24 hrs by agar diffusion assay; type: functional; procedure, shortened: as §1
Enterococcus faecalis [3] = assay: Bactericidal activity against Enterococcus faecalis CECT 481 at 0.2 mg/disk after 24 hrs by agar diffusion assay; type: functional; procedure, shortened: as §1
Salmonella typhi [4] = assay: Bactericidal activity against Salmonella typhi CECT 409 at 0.2 mg/disk after 24 hrs by agar diffusion assay; type: functional; details: for Activity: Salmonella enterica subsp. enterica serovar Typhi
Procedure, shortened: (§2)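 Bacteria from 24-h slant cultures reactivated in Nutrient Broth for 24 h at 28 or 37 °C depending on strain. 1 mL of suspension was placed in a plate and overlaid with 15 mL Plate Count Agar. After solidification, five paper disks loaded with compound were applied. Plates were incubated 24 h in the dark at 28 or 37 °C depending on strain.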

Escherichia coli [5] = assay: Bactericidal activity against Escherichia coli CECT 405 at 0.2 mg/disk after 24 hrs by agar diffusion assay; type: functional; procedure, shortened: as §1
Escherichia coli [6] = assay: Bactericidal activity against Escherichia coli CECT 100 at 0.2 mg/disk after 24 hrs by agar diffusion assay; type: functional; procedure, shortened: as §1
[7] = system: Pectobacterium carotovorum; assay: Bactericidal activity against Erwinia carotovora CECT 225 at 0.2 mg/disk after 24 hrs by agar diffusion assay; type: functional; procedure, shortened: as §1
Aspergillus parasiticus [8] = assay: Fungicidal activity against Aspergillus parasiticus CECT 2681 at 0.4 mg/disk after 48 hrs by agar diffusion assay; type: functional, organism-based
Procedure, shortened: (§3)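 Fungi were grown 7 days at 28 °C on PDA, then suspended in 0.05% Tween 80 in sterile water to about 10^6 conidia/mL. 1 mL was mixed into 15 mL PDA. After setting, four 0.5 cm paper disks impregnated with test product were added. Controls were solvent-only disks and benomyl disks, dosed per fungus. The read-out was the no-growth inhibition zone (mm), as the mean ± SE of three independent experiments.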

Trichoderma viride [9] = assay: Fungicidal activity against Trichoderma viride CECT 2423 at 0.4 mg/disk after 48 hrs by agar diffusion assay; type: functional, organism-based; procedure, shortened: as §3
Fusarium culmorum [10] = assay: Fungicidal activity against Fusarium culmorum CCM 172 at […] after 48 hrs by agar diffusion assay; type: functional, organism-based; details: 0.4 mg/disk; procedure, shortened: as §3
[11] = system: Phytophthora citrophthora; assay: Fungicidal activity against Phytophthora citrophthora CECT 2353 at 0.4 mg/disk after 48 hrs by agar diffusion assay; type: functional, organism-based; procedure, shortened: as §3
Geotrichum candidum [12] = assay: Fungicidal activity against Geotrichum candidum CCM 245 at 0.4 mg/disk after 48 hrs by agar diffusion assay; type: functional, organism-based; procedure, shortened: as §3
Trichoderma viride [13] = assay: Fungicidal activity against Trichoderma viride CECT 2423 at 0.2 mg/disk after 48 hrs by agar diffusion assay; type: functional; procedure, shortened: as §3
Fusarium culmorum [14] = assay: Fungicidal activity against Fusarium culmorum CCM 172 at 0.2 mg/disk after 48 hrs by agar diffusion assay; type: functional; procedure, shortened: as §3
[15] = system: Phytophthora citrophthora; assay: Fungicidal activity against Phytophthora citrophthora CECT 2353 at 0.2 mg/disk after 48 hrs by agar diffusion assay; type: functional; procedure, shortened: as §3
Geotrichum candidum [16] = assay: Fungicidal activity against Geotrichum candidum CCM 245 at 0.2 mg/disk after 48 hrs by agar diffusion assay; type: functional; procedure, shortened: as §3
Aspergillus parasiticus [17] = assay: Fungicidal activity against Aspergillus parasiticus CECT 2681 at 0.2 mg/disk after 48 hrs by agar diffusion assay; type: functional; procedure, shortened: as §3
Aspergillus parasiticus [18] = assay: Fungicidal activity against Aspergillus parasiticus CECT 2681 at 20 ug/disk after 48 hrs by agar diffusion assay; type: functional; details: CECT 2681, 48 h, read-out: IZ
Procedure, shortened: (§4)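 Fungi were grown on PDA for 7 days at 28 °C and suspended in 0.05% Tween 80 to about 10^6 conidia/mL. 1 mL was mixed into 15 mL PDA. Four 0.5 cm paper disks carrying compound were placed on the set agar. Solvent-only disks served as negative control. The inhibition zone (mm) around each disk was measured. Values are the mean of three independent experiments.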

Trichoderma viride [19] = assay: Fungicidal activity against Trichoderma viride CECT 2423 at 20 ug/disk after 48 hrs by agar diffusion assay; type: functional; details: CECT 2423, 48 h, read-out: IZ; procedure, shortened: as §4
[20] = system: Phytophthora citrophthora; assay: Fungicidal activity against Phytophthora citrophthora CECT 2353 at 30 ug/disk after 48 hrs by agar diffusion assay; type: functional; details: CECT 2353, 48 h, read-out: IZ; procedure, shortened: as §4
[21] = system: Pectobacterium carotovorum; assay: Bactericidal activity against Erwinia carotovora CECT 225 at 0.3 mg/disk after 24 hrs by agar diffusion assay; type: functional, organism-based; procedure, shortened: as §1
Enterococcus faecalis [22] = assay: Bactericidal activity against Enterococcus faecalis CECT 481 at 0.3 mg/disk after 24 hrs by agar diffusion assay; type: functional, organism-based; procedure, shortened: as §1
Bacillus cereus [23] = assay: Bactericidal activity against Bacillus cereus CECT 148 at 0.3 mg/disk after 24 hrs by agar diffusion assay; type: functional, organism-based; procedure, shortened: as §1
Staphylococcus aureus [24] = assay: Bactericidal activity against Staphylococcus aureus CECT 86 at 0.3 mg/disk after 24 hrs by agar diffusion assay; type: functional, organism-based; procedure, shortened: as §1
Escherichia coli [25] = assay: Bactericidal activity against Escherichia coli CECT 100 at 0.3 mg/disk after 24 hrs by agar diffusion assay; type: functional, organism-based; procedure, shortened: as §1
Salmonella typhi [26] = assay: Bactericidal activity against Salmonella typhi CECT 409 at 0.3 mg/disk after 24 hrs by agar diffusion assay; type: functional, organism-based; details: Salmonella enterica subsp. enterica serovar Typhi; procedure, shortened: as §2
Escherichia coli [27] = assay: Bactericidal activity against Escherichia coli CECT 405 at 0.3 mg/disk after 24 hrs by agar diffusion assay; type: functional, organism-based; procedure, shortened: as §1

Row | Compound | Activity (Aspergillus parasiticus [8]) | Activity (Trichoderma viride [9]) | Activity (Fusarium culmorum [10]) | Activity [11] | Activity (Geotrichum candidum [12]) | inhibition zone (IZ) (Bacillus cereus [1]) [mm] | inhibition zone (IZ) (Staphylococcus aureus [2]) [mm] | inhibition zone (IZ) (Enterococcus faecalis [3]) [mm] | inhibition zone (IZ) (Salmonella typhi [4]) [mm] | inhibition zone (IZ) (Escherichia coli [5]) [mm] | inhibition zone (IZ) (Escherichia coli [6]) [mm] | inhibition zone (IZ) [7] [mm] | inhibition zone (IZ) (Fusarium culmorum [14]) [mm] | inhibition zone (IZ) (Geotrichum candidum [16]) [mm] | further results
1 | CCNC(=O)Oc1cc2c(cc1Cl)CCN1C(=O)CCC21 (stereo not given) | inactive | inactive | inactive | inactive | inactive | – | – | – | – | – | – | – | – | – | Activity (Bacillus cereus [1]): inactive; Activity (Staphylococcus aureus [2]): inactive; Activity (Enterococcus faecalis [3]): inactive; Activity (Salmonella typhi [4]): inactive; Activity (Escherichia coli [5]): inactive; Activity (Escherichia coli [6]): inactive; Activity [7]: inactive
2 | O=C1CCC2c3ccc(OCc4ccc(F)cc4)cc3CCN12 (stereo not given) | – | – | – | – | – | 7.5 | 6.33 | 0 | 0 | 6.16 | 0 | 8 | 10.5 | 7 | inhibition zone (IZ) (Trichoderma viride [13]): 8.1 mm; inhibition zone (IZ) [15]: 10.66 mm; inhibition zone (IZ) (Aspergillus parasiticus [17]): 7.83 mm
3 | CCCCNC(=O)n1c(NC(=O)OC)nc2ccccc21 [BENOMYL] | – | – | – | – | – | – | – | – | – | – | – | – | 27.66 | 0 | zone of inhibition at 20 µg/disc (Aspergillus parasiticus [18]): 29.3 mm; zone of inhibition at 20 µg/disc (Trichoderma viride [19]): 29.3 mm; zone of inhibition at 30 µg/disc [20]: 44.3 mm
4 | O=C1CCC2c3ccc(OCc4ccccc4)cc3CCN12 (stereo not given) | – | – | – | – | – | 8.66 | 0 | 6.83 | 6 | 6.33 | 0 | 7.26 | 12 | 6.16 | inhibition zone (IZ) (Trichoderma viride [13]): 6 mm; inhibition zone (IZ) [15]: 11.33 mm; inhibition zone (IZ) (Aspergillus parasiticus [17]): 6.83 mm
5 | CN(C)[C@@H]1C(O)=C(C(N)=O)C(=O)[C@@]2(O)C(O)=C3C(=O)c4c(O)cccc4[C@@](C)(O)[C@H]3C[C@@H]12 [TETRACYCLINE] | – | – | – | – | – | 24.33 | 27 | 26 | – | 25.66 | 25.66 | 13.33 | – | – | –
6 | CCNC(=O)Oc1ccc2c(c1)CCN1C(=O)CCC21 (stereo not given) | – | – | – | – | – | 6.5 | 0 | 8.5 | 7.5 | 6.83 | 6.33 | 8.83 | 0 | 0 | inhibition zone (IZ) (Trichoderma viride [13]): 0 mm; inhibition zone (IZ) [15]: 9.66 mm; inhibition zone (IZ) (Aspergillus parasiticus [17]): 0 mm
7 | O=C1CCC2c3cc(O)c(Cl)cc3CCN12 (stereo not given) | inactive | inactive | inactive | inactive | inactive | – | – | – | – | – | – | – | – | – | Activity (Bacillus cereus [1]): inactive; Activity (Staphylococcus aureus [2]): inactive; Activity (Enterococcus faecalis [3]): inactive; Activity (Salmonella typhi [4]): inactive; Activity (Escherichia coli [5]): inactive; Activity (Escherichia coli [6]): inactive; Activity [7]: inactive
8 | O=C1CCC2c3ccc(O)cc3CCN12 (stereo not given) | – | – | – | – | – | 7.5 | 0 | 0 | 0 | 0 | 0 | 0 | – | – | Activity (Trichoderma viride [13]): inactive; Activity (Fusarium culmorum [14]): inactive; Activity [15]: inactive; Activity (Geotrichum candidum [16]): inactive; Activity (Aspergillus parasiticus [17]): inactive
9 | COc1cc2c(cc1OC)C1CCC(=O)N1CC2 (stereo not given) | inactive | inactive | inactive | inactive | inactive | – | – | – | – | – | – | – | – | – | Activity [21]: Active; Activity (Enterococcus faecalis [22]): Active; Activity (Bacillus cereus [23]): Active; Activity (Staphylococcus aureus [24]): Active; Activity (Escherichia coli [25]): Active; Activity (Salmonella typhi [26]): Active; Activity (Escherichia coli [27]): Active
10 | O=C(COc1ccc2c(c1)CCN1C(=O)CCC21)N1CCCCC1 (stereo not given) | – | – | – | – | – | – | – | – | – | – | – | – | – | – | Activity (Bacillus cereus [1]): inactive; Activity (Staphylococcus aureus [2]): inactive; Activity (Enterococcus faecalis [3]): inactive; Activity (Salmonella typhi [4]): inactive; Activity (Escherichia coli [5]): inactive; Activity (Escherichia coli [6]): inactive; Activity [7]: inactive; Activity (Trichoderma viride [13]): inactive; Activity (Fusarium culmorum [14]): inactive; Activity [15]: inactive; Activity (Geotrichum candidum [16]): inactive; Activity (Aspergillus parasiticus [17]): inactive
11 | O=C(COc1cc2c(cc1OCC(=O)Nc1ccccc1)C1CCC(=O)N1CC2)Nc1ccccc1 (stereo not given) | inactive | inactive | inactive | inactive | inactive | – | – | – | – | – | – | – | – | – | Activity (Bacillus cereus [1]): inactive; Activity (Staphylococcus aureus [2]): inactive; Activity (Enterococcus faecalis [3]): inactive; Activity (Salmonella typhi [4]): inactive; Activity (Escherichia coli [5]): inactive; Activity (Escherichia coli [6]): inactive; Activity [7]: inactive
12 | O=C1CCC2c3cc(OCc4ccc(F)cc4)c(OCc4ccc(F)cc4)cc3CCN12 (stereo not given) | inactive | inactive | inactive | inactive | inactive | 7.33 | 0 | 6.33 | 5.83 | 6.83 | 0 | 7 | – | – | –
13 | O=C(COc1ccc2c(c1)CCN1C(=O)CCC21)Nc1ccccc1 (stereo not given) | – | – | – | – | – | 8.83 | 0 | 7.33 | – | 7.5 | 0 | 8 | – | – | Activity (Trichoderma viride [13]): inactive; Activity (Fusarium culmorum [14]): inactive; Activity [15]: inactive; Activity (Geotrichum candidum [16]): inactive; Activity (Aspergillus parasiticus [17]): inactive
14 | O=C1CCC2c3cc(O)c(O)cc3CCN12 (racemic) | inactive | inactive | inactive | inactive | inactive | 6.66 | 0 | 0 | 0 | 0 | 0 | 0 | – | – | –
15 | COc1cc2c(cc1Cl)CCN1C(=O)CCC21 (stereo not given) | – | – | – | – | – | 7.33 | 7.83 | 6.83 | – | 6.83 | 6.16 | 10.33 | 7.5 | 6.33 | inhibition zone (IZ) (Trichoderma viride [13]): 0 mm; inhibition zone (IZ) [15]: 6.83 mm; inhibition zone (IZ) (Aspergillus parasiticus [17]): 7.5 mm

— ChEMBL document CHEMBL2157981, “Synthesis of new antimicrobial pyrrolo[2,1-a]isoquinolin-3-ones” (2012)
